pIC50: −log10 of the molar value.
Columns and labels:
Casein kinase II = Casein kinase II (Homo sapiens, UniProt P19784+P67870+P68400); assay: Inhibition of human recombinant CK2 expressed in Escherichia coli BL21(DE3) using RRRDDDSDDD as substrate after 15 mins by capillary electrophoretic analysis
U-937 = assay: Antiproliferative activity against human U937 cells after 1 to 3 days by MTS assay; format: functional
How it was run: (§1)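 Leukemic lines grown in RPMI 1640 with 10% FCS, penicillin/streptomycin and L-glutamine at 37°C, 5% CO2. Cells washed twice in PBS, plated in quadruplicate with compound at 0, 1, 5, 10, 20 and 50 µM for 1, 2 and 3 days. MTS added for 3 h at 37°C, absorbance read at 490 nm. CC50 after 3 days by linear regression, mean ± SD of 3 independent experiments.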

K562 = assay: Antiproliferative activity against human K562 cells after 1 to 3 days by MTS assay; format: functional; how it was run: as §1
Jurkat [1] = assay: Antiproliferative activity against human Jurkat cells after 1 to 3 days by MTS assay; format: functional; how it was run: as §1
MV4-11 [2] = assay: Antiproliferative activity against human MV4-11 cells after 1 to 3 days by MTS assay; format: functional; how it was run: as §1
[3] = Cytotoxicity against human PHA-activated PBMC after 1 to 3 days by MTS assay; format: cell-based
How it was run: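 PBMNC from blood of healthy volunteers, isolated by Ficoll gradient centrifugation and stimulated with PHA (5 µg/mL). Cells washed in PBS, plated in quadruplicate with compound at 0, 1, 5, 10, 20 and 50 µM for 1 to 3 days. MTS read at 490 nm after 3 h at 37°C. CC50 at day 3 by linear regression, mean ± SD of 3 independent experiments.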

MV4-11 [4] = assay: Selectivity index, ratio of CC50 for human PHA-activated PBMC to CC50 for human MV4-11 cells
Jurkat [5] = assay: Selectivity index, ratio of CC50 for human PHA-activated PBMC to CC50 for human Jurkat cells

Casein kinase II, sequence (P67870 whole entry): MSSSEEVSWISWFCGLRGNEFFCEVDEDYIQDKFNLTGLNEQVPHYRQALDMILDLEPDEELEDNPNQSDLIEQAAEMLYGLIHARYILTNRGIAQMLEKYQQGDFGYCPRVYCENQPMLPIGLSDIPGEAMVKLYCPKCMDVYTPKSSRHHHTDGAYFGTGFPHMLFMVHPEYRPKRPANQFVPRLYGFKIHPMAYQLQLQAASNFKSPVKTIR
Casein kinase II, sequence (P68400 whole entry): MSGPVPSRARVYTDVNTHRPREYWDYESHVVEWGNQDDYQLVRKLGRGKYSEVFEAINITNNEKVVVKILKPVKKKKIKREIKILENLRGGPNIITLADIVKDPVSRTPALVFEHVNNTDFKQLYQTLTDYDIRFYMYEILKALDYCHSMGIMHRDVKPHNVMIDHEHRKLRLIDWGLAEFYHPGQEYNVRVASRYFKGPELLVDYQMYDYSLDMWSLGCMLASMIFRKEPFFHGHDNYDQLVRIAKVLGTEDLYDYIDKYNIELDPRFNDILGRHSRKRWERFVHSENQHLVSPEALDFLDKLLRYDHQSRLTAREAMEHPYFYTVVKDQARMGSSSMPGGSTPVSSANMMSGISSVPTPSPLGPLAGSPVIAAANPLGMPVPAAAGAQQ
Casein kinase II, sequence (P19784 whole entry): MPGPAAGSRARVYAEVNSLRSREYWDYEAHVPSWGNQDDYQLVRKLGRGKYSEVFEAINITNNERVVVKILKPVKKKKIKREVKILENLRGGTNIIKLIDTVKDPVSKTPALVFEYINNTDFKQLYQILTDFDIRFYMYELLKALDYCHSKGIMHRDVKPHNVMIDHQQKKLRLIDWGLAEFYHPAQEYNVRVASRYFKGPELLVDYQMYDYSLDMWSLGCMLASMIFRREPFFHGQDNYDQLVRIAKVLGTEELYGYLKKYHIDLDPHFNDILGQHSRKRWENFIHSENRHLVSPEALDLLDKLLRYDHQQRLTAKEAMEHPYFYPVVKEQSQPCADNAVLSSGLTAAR

Row | SMILES | pIC50 (Casein kinase II) | CC50 (U-937) [µM] | CC50 (K562) [µM] | CC50 (Jurkat [1]) [µM] | CC50 (MV4-11 [2]) [µM] | CC50 [3] [µM] | Selectivity Index (MV4-11 [4]) | Selectivity Index (Jurkat [5])
1 | C#Cc1cccc(Nc2nc3cc(C(=O)O)ccc3n3cc(-c4cccnc4)cc23)c1 | 6.05 | – | – | – | – | – | – | –
2 | C#Cc1cccc(Nc2nc3ccccc3n3ccc(C(=O)O)c23)c1 | 6.87 | > 50 | > 50 | > 50 | > 50 | > 50 | – | –
3 | O=c1oc2c(O)c(O)cc3c(=O)oc4c(O)c(O)cc1c4c23 [ELLAGIC ACID] | 7.40 | – | – | – | – | – | – | –
4 | C#Cc1cccc(Nc2ccc3c(c2)nc(C(=O)O)c2cccn23)c1 | 6.07 | – | – | – | – | – | – | –
5 | C#Cc1cccc(Nc2nc3ccccc3n3cc(C(=O)O)cc23)c1 | 5.72 | > 50 | > 50 | 41 | > 50 | > 50 | – | –
6 | O=C(O)c1cc2c(Nc3cccc(Cl)c3)nc3ccccc3n2c1 | 5.37 | > 50 | > 50 | > 50 | > 50 | > 50 | – | –
7 | C#Cc1cccc(Nc2nc3cc(C(=O)O)ccc3n3cccc23)c1 | 7.11 | > 50 | > 50 | > 50 | 20 | > 50 | >2.5 | –
8 | O=C(O)c1ccc2c(c1)nc(Nc1cccc(Cl)c1)c1ccncc12 [SILMITASERTIB] | – | 4.2 | 7 | 4.5 | 3 | 50 | – | –
9 | O=C(O)c1nc2cc(Nc3cccc(Cl)c3)ccc2n2cccc12 | 6.01 | 39.2 | > 50 | 31.4 | 47 | > 50 | – | 1.6
10 | C#Cc1cccc(Nc2nc3ccc(C(=O)O)cc3n3cccc23)c1 | 6.08 | > 50 | > 50 | > 50 | > 50 | > 50 | – | –
11 | O=C(O)c1ccn2c1c(Nc1cccc(Cl)c1)nc1ccccc12 | 7.31 | 47.7 | 42 | > 50 | > 50 | > 50 | – | –
12 | O=C(O)c1ccc2c(c1)nc(Nc1cccc(Cl)c1)c1cc(-c3cccnc3)cn12 | 5.80 | – | – | – | – | – | – | –
13 | O=C(O)c1ccc2nc(Nc3cccc(Cl)c3)c3cccn3c2c1 | 6.08 | > 50 | > 50 | > 50 | > 50 | > 50 | – | –
14 | O=C(O)c1ccc2c(c1)nc(Nc1cccc(Cl)c1)c1cccn12 | 6.93 | > 50 | > 50 | > 50 | 20 | > 50 | >2.5 | –
15 | Nc1cccc(C#Cc2ccc3c(c2)nc(C(=O)O)c2cccn23)c1 | 5.08 | – | – | – | – | – | – | –

Reference: ChEMBL document CHEMBL2401624, “Synthesis and biological evaluation of novel substituted pyrrolo[1,2-a]quinoxaline derivatives as inhibitors of the human protein kinase CK2” (Eur J Med Chem, 2013)
